Holding throughout (assay type): functional
For test [1], the system named is Staphylococcus aureus. Kind of test: Antibacterial activity against methicillin-resistant Staphylococcus aureus 33922 infected in in vitro pharmacokinetic model assessed as time required to 99% killing at 3 mg/ml using 10^6 CFU/ml inoculum.
Test [2] relates to Staphylococcus aureus. Kind of test: Antibacterial activity against methicillin-resistant Staphylococcus aureus 33827 infected in in vitro pharmacokinetic model assessed as time required to 99% killing at 3 mg/ml using 10^6 CFU/ml inoculum.
The test system of test [3] is Staphylococcus aureus. Kind of test: Antibacterial activity against methicillin-resistant Staphylococcus aureus 33815 infected in in vitro pharmacokinetic model assessed as time required to 99% killing at 3 mg/ml using 10^6 CFU/ml inoculum. The method, boiled down:
(§1)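 Single-compartment model in 10% MHB at 37°C with 10^6 CFU/ml inoculum. Log change in count from time 0 and times to 99%/99.9% kill from serial spiral-plate counts; at least triplicate.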

Test [4] concerns Staphylococcus aureus. Kind of test: Antibacterial activity against methicillin-resistant Staphylococcus aureus 33922 infected in in vitro pharmacokinetic model assessed as reduction in viable count at 3 mg/ml after 12 hrs using 10^6 CFU/ml inoculum.
Test [5] deals with Staphylococcus aureus. Kind of test: Antibacterial activity against methicillin-resistant Staphylococcus aureus 33827 infected in in vitro pharmacokinetic model assessed as reduction in viable count at 3 mg/ml after 12 hrs using 10^6 CFU/ml inoculum.
Test [6] relates to Staphylococcus aureus. Kind of test: Antibacterial activity against methicillin-resistant Staphylococcus aureus 33815 infected in in vitro pharmacokinetic model assessed as reduction in viable count at 3 mg/ml after 12 hrs using 10^6 CFU/ml inoculum. The method, boiled down: as §1
The test system of test [7] is Staphylococcus aureus. Kind of test: Antibacterial activity against methicillin-resistant Staphylococcus aureus 33922 infected in in vitro pharmacokinetic model assessed as reduction in viable count at 3 mg/ml after 24 hrs using 10^6 CFU/ml inoculum.
Test [8] relates to Staphylococcus aureus. Kind of test: Antibacterial activity against methicillin-resistant Staphylococcus aureus 33827 infected in in vitro pharmacokinetic model assessed as reduction in viable count at 3 mg/ml after 24 hrs using 10^6 CFU/ml inoculum.
For test [9], the system named is Staphylococcus aureus. Kind of test: Antibacterial activity against methicillin-resistant Staphylococcus aureus 33815 infected in in vitro pharmacokinetic model assessed as reduction in viable count at 3 mg/ml after 24 hrs using 10^6 CFU/ml inoculum. In outline: as §1
Test [10] concerns Staphylococcus aureus. Kind of test: Antibacterial activity against methicillin-resistant Staphylococcus aureus 33922 infected in in vitro pharmacokinetic model assessed as reduction in viable count at 3 mg/ml after 36 hrs using 10^6 CFU/ml inoculum.
The test system of test [11] is Staphylococcus aureus. Kind of test: Antibacterial activity against methicillin-resistant Staphylococcus aureus 33827 infected in in vitro pharmacokinetic model assessed as reduction in viable count at 3 mg/ml after 36 hrs using 10^6 CFU/ml inoculum.
For test [12], the system named is Staphylococcus aureus. Kind of test: Antibacterial activity against methicillin-resistant Staphylococcus aureus 33815 infected in in vitro pharmacokinetic model assessed as reduction in viable count at 3 mg/ml after 36 hrs using 10^6 CFU/ml inoculum. In outline: as §1
The test system of test [13] is Staphylococcus aureus. Kind of test: Antibacterial activity against methicillin-resistant Staphylococcus aureus 33922 infected in in vitro pharmacokinetic model assessed as reduction in viable count at 3 mg/ml after 48 hrs using 10^6 CFU/ml inoculum.
Test [14] has as its system Staphylococcus aureus. Kind of test: Antibacterial activity against methicillin-resistant Staphylococcus aureus 33827 infected in in vitro pharmacokinetic model assessed as reduction in viable count at 3 mg/ml after 48 hrs using 10^6 CFU/ml inoculum.
The subject of test [15] is Staphylococcus aureus. Kind of test: Antibacterial activity against methicillin-resistant Staphylococcus aureus 33815 infected in in vitro pharmacokinetic model assessed as reduction in viable count at 3 mg/ml after 48 hrs using 10^6 CFU/ml inoculum. In outline:
as §1

Test [16] relates to Staphylococcus aureus. Kind of test: Antibacterial activity against methicillin-resistant Staphylococcus aureus 33922 infected in in vitro pharmacokinetic model assessed as time required to 99.9% killing at 3 mg/ml using 10^6 CFU/ml inoculum.
For test [17], the system named is Staphylococcus aureus. Kind of test: Antibacterial activity against methicillin-resistant Staphylococcus aureus 33827 infected in in vitro pharmacokinetic model assessed as time required to 99.9% killing at 3 mg/ml using 10^6 CFU/ml inoculum.
For test [18], the system named is Staphylococcus aureus. Kind of test: Antibacterial activity against methicillin-resistant Staphylococcus aureus 33815 infected in in vitro pharmacokinetic model assessed as time required to 99.9% killing at 3 mg/ml using 10^6 CFU/ml inoculum. The method, boiled down:
as §1

The subject of test [19] is Staphylococcus aureus. Kind of test: AUBKC (0 to 24 hrs) in methicillin-resistant Staphylococcus aureus 33922 infected in in vitro pharmacokinetic model at 3 mg/ml using 10^6 CFU/ml inoculum. In outline:
(§2)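 Run in a single-compartment in vitro PK model at 37°C in 10% MHB, flow 47.9 ml/h, 10^6 CFU/ml inoculum. Viable counts over 48 h. AUBKC 0-24 and 0-48 h by log-linear trapezoidal rule, at least triplicate.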

Test [20] concerns Staphylococcus aureus. Kind of test: AUBKC (0 to 24 hrs) in methicillin-resistant Staphylococcus aureus 33827 infected in in vitro pharmacokinetic model at 3 mg/ml using 10^6 CFU/ml inoculum. The method, boiled down: as §2
In test [21] the test system is Staphylococcus aureus. Kind of test: AUBKC (0 to 24 hrs) in methicillin-resistant Staphylococcus aureus 33815 infected in in vitro pharmacokinetic model at 3 mg/ml using 10^6 CFU/ml inoculum. In outline: as §2
Test [22] deals with Staphylococcus aureus. Kind of test: AUBKC (0 to 48 hrs) in methicillin-resistant Staphylococcus aureus 33922 infected in in vitro pharmacokinetic model at 3 mg/ml using 10^6 CFU/ml inoculum. In outline:
as §2

For test [23], the system named is Staphylococcus aureus. Kind of test: AUBKC (0 to 48 hrs) in methicillin-resistant Staphylococcus aureus 33827 infected in in vitro pharmacokinetic model at 3 mg/ml using 10^6 CFU/ml inoculum. The method, boiled down:
as §2

The subject of test [24] is Staphylococcus aureus. Kind of test: AUBKC (0 to 48 hrs) in methicillin-resistant Staphylococcus aureus 33815 infected in in vitro pharmacokinetic model at 3 mg/ml using 10^6 CFU/ml inoculum. The method, boiled down:
as §2

The record followed here is ChEMBL document CHEMBL1255300, “Pharmacodynamics of the antibacterial effect and emergence of resistance to tomopenem, formerly RO4908463/CS-023, in an in vitro pharmacokinetic model of Staphylococcus aureus infection” (Antimicrob Agents Chemother, 2008).

For the molecule `CN[C@H](CC(C)C)C(=O)N[C@H]1C(=O)N[C@@H](CC(N)=O)C(=O)N[C@H]2C(=O)N[C@H]3C(=O)N[C@H](C(=O)N[C@H](C(=O)O)c4cc(O)cc(O)c4-c4cc3ccc4O)[C@H](O)c3ccc(c(Cl)c3)Oc3cc2cc(c3O[C@@H]2O[C@H](CO)[C@@H](O)[C@H](O)[C@H]2O[C@H]2C[C@](C)(N)[C@H](O)[C@H](C)O2)Oc2ccc(cc2Cl)[C@H]1O` [VANCOMYCIN], the Time in the test on Staphylococcus aureus [1] was 12 h; with Staphylococcus aureus [2], 24 h; in the test with Staphylococcus aureus [3], 12 h; in the test with Staphylococcus aureus [16], >48 h; in the test with Staphylococcus aureus [17], 24 h; in the test with Staphylococcus aureus [18], 12 h. Also, the log10CFU/ml is given as 2.2 in the test with Staphylococcus aureus [4]; 1.8 in the test on Staphylococcus aureus [5]; 3.3 with Staphylococcus aureus [6]; 2.6 in the test with Staphylococcus aureus [7]; 3.2 in the test on Staphylococcus aureus [8]; 2 with Staphylococcus aureus [9]. Further, the log10CFU/ml in the test on Staphylococcus aureus [10] is given as 3; in the test with Staphylococcus aureus [11], 4; in the test with Staphylococcus aureus [12], 1.7; with Staphylococcus aureus [13] it was 2.9; in the test with Staphylococcus aureus [14] it was 4.2; in the test with Staphylococcus aureus [15], 1.6. The AUBC came to 54.8 log10CFU/ml.hr in the test with Staphylococcus aureus [19]; 56.7 log10CFU/ml.hr with Staphylococcus aureus [20]; 46.2 log10CFU/ml.hr in the test with Staphylococcus aureus [21]; 80.1 log10CFU/ml.hr in the test with Staphylococcus aureus [22]; 61.9 log10CFU/ml.hr in the test on Staphylococcus aureus [23]; 97.4 log10CFU/ml.hr in the test with Staphylococcus aureus [24].
